# Active and inactive are the calls of the source. The calls are words filed in the database; no cut-off is given here.
# Assays:
# [1] = tested on: Prunus dulcis; test: Inhibition of almond beta-glucosidase at 10 uM using p-nitrophenyl glycopyranoside preincubated for 5 mins followed by substrate addition measured after 20 mins by visible absorption spectroscopic method relative to control
# Summary of the method: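 Crude click-reaction products screened in situ. Azide (final 15 mM) was reacted with each alkyne using sodium ascorbate/CuSO4 in tBuOH–H2O for 24 h at rt, then diluted with water. Tested at 10 μM per well, assuming quantitative conversion, against almond β-glucosidase at pH 5, 37 °C. p-Nitrophenyl glycoside read-out at 405 nm.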
# [2] = target: Beta-galactosidase (Escherichia coli) (UniProt Q8VNN2); test: Inhibition of Escherichia coli beta-galactosidase at 1 mM using p-nitrophenyl glycopyranoside preincubated for 5 mins followed by substrate addition measured after 20 mins by visible absorption spectroscopic method relative to control
# Chain of Beta-galactosidase (Escherichia coli) (Q8VNN2 whole entry, looked up): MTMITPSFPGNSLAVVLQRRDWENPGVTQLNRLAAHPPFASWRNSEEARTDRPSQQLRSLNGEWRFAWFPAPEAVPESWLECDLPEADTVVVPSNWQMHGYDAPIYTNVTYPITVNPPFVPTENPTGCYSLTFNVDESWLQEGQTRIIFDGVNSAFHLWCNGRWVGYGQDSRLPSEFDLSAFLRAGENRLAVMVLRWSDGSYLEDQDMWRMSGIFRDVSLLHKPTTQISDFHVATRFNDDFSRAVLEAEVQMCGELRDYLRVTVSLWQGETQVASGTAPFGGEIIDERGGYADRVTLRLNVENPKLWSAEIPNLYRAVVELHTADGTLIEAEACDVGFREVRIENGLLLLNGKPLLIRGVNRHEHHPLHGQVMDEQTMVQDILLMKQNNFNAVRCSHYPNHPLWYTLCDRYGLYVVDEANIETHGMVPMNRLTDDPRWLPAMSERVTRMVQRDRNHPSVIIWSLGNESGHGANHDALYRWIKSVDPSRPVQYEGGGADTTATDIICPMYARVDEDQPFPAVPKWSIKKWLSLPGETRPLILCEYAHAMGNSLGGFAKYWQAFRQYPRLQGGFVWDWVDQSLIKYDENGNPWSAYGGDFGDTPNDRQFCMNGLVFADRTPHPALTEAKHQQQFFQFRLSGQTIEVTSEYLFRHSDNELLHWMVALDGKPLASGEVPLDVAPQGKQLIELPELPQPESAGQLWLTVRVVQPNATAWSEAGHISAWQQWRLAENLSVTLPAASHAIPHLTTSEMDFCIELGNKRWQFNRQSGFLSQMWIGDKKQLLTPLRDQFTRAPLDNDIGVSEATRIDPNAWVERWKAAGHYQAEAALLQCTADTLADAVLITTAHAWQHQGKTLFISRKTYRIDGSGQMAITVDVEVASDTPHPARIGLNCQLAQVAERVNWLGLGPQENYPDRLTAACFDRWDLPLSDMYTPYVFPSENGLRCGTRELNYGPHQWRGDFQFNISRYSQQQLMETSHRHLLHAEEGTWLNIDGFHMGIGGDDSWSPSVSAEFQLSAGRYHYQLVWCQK
# Summary of the method: (§1)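 Test compound at 1 mM in well. Mix: 0.01–0.5 units/mL enzyme plus 10 mM p-nitrophenyl glycopyranoside (aqueous solution), buffered to the enzyme's optimal pH. Enzyme and inhibitor preincubated 5 min at rt. Substrate then added and incubated 20 min at 37 °C. Stopped with sodium borate (pH 9.8). p-Nitrophenolate read at 405 nm. Duplicates averaged.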
# [3] = species: Bos taurus; test: Inhibition of bovine kidney alpha-L-fucosidase at 1 mM using p-nitrophenyl glycopyranoside preincubated for 5 mins followed by substrate addition measured after 20 mins by visible absorption spectroscopic method relative to control; summary of the method: as §1
# [4] = target: Alpha-galactosidase (Coffea arabica) (UniProt Q42656); test: Inhibition of coffee beans alpha-galactosidase at 1 mM using p-nitrophenyl glycopyranoside preincubated for 5 mins followed by substrate addition measured after 20 mins by visible absorption spectroscopic method relative to control; summary of the method: as §1
# Chain of Alpha-galactosidase (Coffea arabica) (Q42656 16-378 limits assumed): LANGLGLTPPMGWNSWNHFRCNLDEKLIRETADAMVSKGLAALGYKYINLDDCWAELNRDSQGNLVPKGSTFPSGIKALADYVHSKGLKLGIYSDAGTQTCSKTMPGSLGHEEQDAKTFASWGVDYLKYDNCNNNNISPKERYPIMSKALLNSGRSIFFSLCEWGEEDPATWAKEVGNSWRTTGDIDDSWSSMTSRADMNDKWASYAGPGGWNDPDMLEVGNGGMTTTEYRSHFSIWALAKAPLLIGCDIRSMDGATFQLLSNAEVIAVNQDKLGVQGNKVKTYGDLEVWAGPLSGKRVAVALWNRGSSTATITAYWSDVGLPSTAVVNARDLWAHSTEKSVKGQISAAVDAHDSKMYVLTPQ
# [5] = target: T1, Beta-galactosidase (Aspergillus oryzae) (UniProt B7VU80); test: Inhibition of Aspergillus oryzae beta-galactosidase at 1 mM using p-nitrophenyl glycopyranoside preincubated for 5 mins followed by substrate addition measured after 20 mins by visible absorption spectroscopic method relative to control; summary of the method: as §1
# T1 sequence (whole entry): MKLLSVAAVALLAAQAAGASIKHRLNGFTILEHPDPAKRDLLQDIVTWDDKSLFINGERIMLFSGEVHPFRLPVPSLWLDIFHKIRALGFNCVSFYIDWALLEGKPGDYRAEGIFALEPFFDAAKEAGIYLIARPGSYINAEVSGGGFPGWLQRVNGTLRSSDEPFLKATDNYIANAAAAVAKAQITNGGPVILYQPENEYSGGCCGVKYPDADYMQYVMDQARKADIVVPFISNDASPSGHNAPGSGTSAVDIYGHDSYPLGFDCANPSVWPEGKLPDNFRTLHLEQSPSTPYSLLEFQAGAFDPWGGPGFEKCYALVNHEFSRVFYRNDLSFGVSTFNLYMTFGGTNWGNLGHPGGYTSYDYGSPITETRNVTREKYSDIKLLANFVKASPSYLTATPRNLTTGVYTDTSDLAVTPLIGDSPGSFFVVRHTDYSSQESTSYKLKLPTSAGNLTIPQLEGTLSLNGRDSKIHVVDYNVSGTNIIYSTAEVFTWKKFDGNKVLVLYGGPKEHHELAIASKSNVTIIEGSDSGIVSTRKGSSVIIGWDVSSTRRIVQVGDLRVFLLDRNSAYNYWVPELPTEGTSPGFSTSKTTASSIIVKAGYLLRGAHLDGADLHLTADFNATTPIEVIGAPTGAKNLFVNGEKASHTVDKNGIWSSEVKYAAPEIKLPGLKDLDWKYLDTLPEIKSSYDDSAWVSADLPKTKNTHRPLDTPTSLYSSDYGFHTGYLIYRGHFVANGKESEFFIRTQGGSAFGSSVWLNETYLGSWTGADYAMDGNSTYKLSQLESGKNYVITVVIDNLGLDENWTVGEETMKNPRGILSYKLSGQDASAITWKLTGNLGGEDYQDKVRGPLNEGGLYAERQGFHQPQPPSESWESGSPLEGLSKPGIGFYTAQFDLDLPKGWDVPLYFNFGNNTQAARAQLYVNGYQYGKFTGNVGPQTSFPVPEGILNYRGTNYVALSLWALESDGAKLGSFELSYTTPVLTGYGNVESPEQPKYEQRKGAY
# [6] = tested on: Saccharomyces cerevisiae; test: Inhibition of yeast alpha glucosidase at 1 mM using p-nitrophenyl glycopyranoside preincubated for 5 mins followed by substrate addition measured after 20 mins by visible absorption spectroscopic method relative to control; summary of the method: as §1
# [7] = tested on: Oryza sativa; test: Inhibition of rice alpha-glucosidase at 1 mM using p-nitrophenyl glycopyranoside preincubated for 5 mins followed by substrate addition measured after 20 mins by visible absorption spectroscopic method relative to control; summary of the method: as §1
# [8] = tested on: Aspergillus niger; test: Inhibition of Aspergillus niger amyloglucosidase at 1 mM using p-nitrophenyl glycopyranoside preincubated for 5 mins followed by substrate addition measured after 20 mins by visible absorption spectroscopic method relative to control; summary of the method: as §1
# [9] = tested on: Prunus dulcis; test: Inhibition of almond beta-glucosidase at 1 mM using p-nitrophenyl glycopyranoside preincubated for 5 mins followed by substrate addition measured after 20 mins by visible absorption spectroscopic method relative to control; summary of the method: as §1
# [10] = target: T2, Alpha-mannosidase (Canavalia ensiformis) (UniProt C0HJB3); test: Inhibition of jack bean alpha-mannosidase at 1 mM using p-nitrophenyl glycopyranoside preincubated for 5 mins followed by substrate addition measured after 20 mins by visible absorption spectroscopic method relative to control; summary of the method: as §1
# T2 sequence (whole entry): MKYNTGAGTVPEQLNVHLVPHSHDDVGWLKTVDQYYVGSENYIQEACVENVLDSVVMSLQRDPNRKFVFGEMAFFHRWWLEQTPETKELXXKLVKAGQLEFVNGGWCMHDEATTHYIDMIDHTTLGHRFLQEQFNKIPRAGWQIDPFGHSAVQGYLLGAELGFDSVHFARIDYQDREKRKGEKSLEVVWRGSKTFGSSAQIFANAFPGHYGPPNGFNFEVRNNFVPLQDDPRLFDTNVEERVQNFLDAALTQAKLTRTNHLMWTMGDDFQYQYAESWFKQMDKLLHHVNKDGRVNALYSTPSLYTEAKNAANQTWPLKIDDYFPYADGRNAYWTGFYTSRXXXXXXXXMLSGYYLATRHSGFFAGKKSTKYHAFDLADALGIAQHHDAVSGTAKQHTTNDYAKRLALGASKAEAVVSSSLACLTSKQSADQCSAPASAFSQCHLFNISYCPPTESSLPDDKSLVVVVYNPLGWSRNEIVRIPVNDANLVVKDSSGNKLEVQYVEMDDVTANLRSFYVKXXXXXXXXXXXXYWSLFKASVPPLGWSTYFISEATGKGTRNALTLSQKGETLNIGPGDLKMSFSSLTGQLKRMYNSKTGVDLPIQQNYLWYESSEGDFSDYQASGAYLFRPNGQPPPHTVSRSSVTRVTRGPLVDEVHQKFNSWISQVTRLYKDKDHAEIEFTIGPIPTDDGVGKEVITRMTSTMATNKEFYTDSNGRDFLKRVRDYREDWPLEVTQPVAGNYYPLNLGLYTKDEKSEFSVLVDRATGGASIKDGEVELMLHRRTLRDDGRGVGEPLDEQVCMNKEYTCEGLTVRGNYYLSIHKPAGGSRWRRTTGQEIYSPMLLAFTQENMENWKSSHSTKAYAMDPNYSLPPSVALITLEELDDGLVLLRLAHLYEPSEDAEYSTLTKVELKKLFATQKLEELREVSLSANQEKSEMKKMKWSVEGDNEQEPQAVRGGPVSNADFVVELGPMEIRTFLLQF
# [11] = tested on: Cornu aspersum; test: Inhibition of snail beta-mannosidase at 1 mM using p-nitrophenyl glycopyranoside preincubated for 5 mins followed by substrate addition measured after 20 mins by visible absorption spectroscopic method relative to control; summary of the method: as §1
# [12] = tested on: Canavalia ensiformis; test: Inhibition of jack bean beta-N-acetylglucosaminidase at 1 mM using p-nitrophenyl glycopyranoside preincubated for 5 mins followed by substrate addition measured after 20 mins by visible absorption spectroscopic method relative to control; summary of the method: as §1
smiles,measurement,setting,value
OCc1ccc(-c2cn(C[C@@H]3NC[C@@H](O)[C@H]3O)nn2)cc1,inhibition,[1],inactive
Cc1ccc(S(=O)(=O)OCCOCCOCCOCCOCCOCCOCc2cn(C[C@@H]3NC[C@@H](O)[C@H]3O)nn2)cc1,inhibition,[1],inactive
COc1ccc2cc(-c3cn(C[C@@H]4NC[C@@H](O)[C@H]4O)nn3)ccc2c1,inhibition,[1],inactive
O[C@@H]1[C@H](O)CN[C@H]1c1cn(Cc2ccccc2)nn1,inhibition,[2],inactive
same,inhibition,[3],71%
same,inhibition,[4],inactive
same,inhibition,[5],inactive
same,inhibition,[6],inactive
same,inhibition,[7],inactive
same,inhibition,[8],inactive
same,inhibition,[9],inactive
same,inhibition,[10],inactive
same,inhibition,[11],inactive
same,inhibition,[12],inactive
OCCOCCOCCOCCOCCOCCOCc1cn(C[C@@H]2NC[C@@H](O)[C@H]2O)nn1,inhibition,[1],inactive
OCc1cn(C[C@@H]2NC[C@@H](O)[C@H]2O)nn1,inhibition,[1],inactive
O[C@H]1[C@@H](O)CN[C@@H]1Cn1cc(-c2ccccc2)nn1,inhibition,[2],inactive
same,inhibition,[3],inactive
same,inhibition,[4],inactive
same,inhibition,[5],inactive
same,inhibition,[6],inactive
same,inhibition,[7],inactive
same,inhibition,[8],inactive
same,inhibition,[9],49%
same,inhibition,[10],60%
same,inhibition,[11],inactive
same,inhibition,[12],inactive
O=C(NCc1cn(C[C@@H]2NC[C@@H](O)[C@H]2O)nn1)c1ccccc1,inhibition,[1],inactive
O[C@@H]1[C@@H](c2cn(Cc3ccccc3)nn2)NC[C@@H]1O,inhibition,[2],inactive
same,inhibition,[3],21%
same,inhibition,[4],inactive
same,inhibition,[5],inactive
same,inhibition,[6],inactive
same,inhibition,[7],inactive
same,inhibition,[8],inactive
same,inhibition,[9],inactive
same,inhibition,[10],30%
same,inhibition,[11],inactive
same,inhibition,[12],inactive
COc1ccc(-c2cn(C[C@@H]3NC[C@@H](O)[C@H]3O)nn2)cc1,inhibition,[1],inactive
CN(Cc1ccccc1)Cc1cn(C[C@@H]2NC[C@@H](O)[C@H]2O)nn1,inhibition,[1],inactive
O[C@@H]1[C@H](O)CN[C@H]1Cn1cc(COc2ccccc2)nn1,inhibition,[1],inactive
OCCOCc1cn(C[C@@H]2NC[C@@H](O)[C@H]2O)nn1,inhibition,[1],inactive
NCc1cn(C[C@@H]2NC[C@@H](O)[C@H]2O)nn1,inhibition,[1],inactive
O[C@@H]1[C@H](O)CN[C@H]1Cn1cc(CC2CCCCC2)nn1,inhibition,[1],inactive
[N-]=[N+]=NC[C@@H]1NC[C@@H](O)[C@H]1O,inhibition,[2],inactive
same,inhibition,[3],33%
same,inhibition,[4],44%
same,inhibition,[5],inactive
same,inhibition,[6],inactive
same,inhibition,[7],inactive
same,inhibition,[8],inactive
same,inhibition,[9],inactive
same,inhibition,[10],71%
same,inhibition,[11],inactive
same,inhibition,[12],inactive
same,inhibition,[1],inactive
O=C(NC[C@@H]1NC[C@@H](O)[C@H]1O)c1ccccc1,inhibition,[2],inactive
same,inhibition,[3],15%
same,inhibition,[4],inactive
same,inhibition,[5],inactive
same,inhibition,[6],inactive
same,inhibition,[7],inactive
same,inhibition,[8],inactive
same,inhibition,[9],79%
same,inhibition,[10],71%
same,inhibition,[11],inactive
same,inhibition,[12],17%
O=C(O)CCCc1cn(C[C@@H]2NC[C@@H](O)[C@H]2O)nn1,inhibition,[1],inactive
O[C@@H]1[C@H](O)CN[C@H]1Cn1cc(C2(O)CCCCC2)nn1,inhibition,[1],inactive
OCCCc1cn(C[C@@H]2NC[C@@H](O)[C@H]2O)nn1,inhibition,[1],inactive
COC(=O)c1cn(C[C@@H]2NC[C@@H](O)[C@H]2O)nn1,inhibition,[1],inactive
Cc1oc(CO)cc1C(=O)NCc1cn(C[C@@H]2NC[C@@H](O)[C@H]2O)nn1,inhibition,[1],inactive
O[C@@H]1[C@H](O)CN[C@H]1CNC(=S)Nc1ccccc1,inhibition,[2],inactive
same,inhibition,[3],inactive
same,inhibition,[4],16%
same,inhibition,[5],inactive
same,inhibition,[6],inactive
same,inhibition,[7],inactive
same,inhibition,[8],18%
same,inhibition,[9],74%
same,inhibition,[10],inactive
same,inhibition,[11],45%
same,inhibition,[12],inactive
